Compound activity as filed in PubChem.
PLCb3 inh: blocks human PLC-beta3 enzyme activity; Q01970; Purified PLC-beta3, fluorogenic substrate, fluorescence; inhibition, % at 12.2 µM; actives 0.18% (n = 370,000); in the data active = inhibition above about 11%
HGIII-sPLA2 inh: Blocks human group III sPLA2 activity; AID 743126; Q9NZ20; QFRET BODIPY PC-A2 liposome hydrolysis, fluorescence; inhibition, % at 12.2 µM; actives 0.56% (n = 370,000);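 active = inhibition above mean plus 3 SD of compounds lying within the high and low control bounds, cut at about 19% in these data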
TbMetRS inhib: Trypanosoma brucei MetRS inhibition; purified T. brucei MetRS, ATP depletion, Kinase-Glo luminescence; inhibition, % at 11.9 µM; actives 0.4% (n = 360,000); AID 624268;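 active = inhibition above a per-plate cutoff of the control wells' mean inhibition plus 3 SD, cut at about 5.5% in these data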
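System: purified T. brucei MetRS enzyme / Detection: Kinase-Glo luciferase luminescence reporting remaining unconsumed ATP / Medium: HEPES buffer with MgCl2, KCl, DTT, spermine, BSA, pyrophosphatase / Replication: singlicate, one well per compound / Evaluation: percent inhibition relative to median high and low control wells / Schedule: 2 h aminoacylation at 25 °C after 15 min preincubation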
PLC-gamma1 inh: blocks human PLC-gamma1 enzyme activity. AID 720700. purified PLC-gamma1, fluorogenic substrate, fluorescence. actives 0.84% (n = 370,000). inhibition, % at 12.2 µM. P19174; in the data active = inhibition above about 9.5%
DAGLB inh: diacylglycerol lipase beta (human) inhibition | Q8NCG7 | HEK293T DAGLB membrane lysate, EnzChek fluorogenic substrate | inhibition, % at 5.17 µM | actives 0.059% (n = 340,000) | AID 504411; in the data active = inhibition above about 34%
Target sequence (Q8NCG7 whole entry, looked up): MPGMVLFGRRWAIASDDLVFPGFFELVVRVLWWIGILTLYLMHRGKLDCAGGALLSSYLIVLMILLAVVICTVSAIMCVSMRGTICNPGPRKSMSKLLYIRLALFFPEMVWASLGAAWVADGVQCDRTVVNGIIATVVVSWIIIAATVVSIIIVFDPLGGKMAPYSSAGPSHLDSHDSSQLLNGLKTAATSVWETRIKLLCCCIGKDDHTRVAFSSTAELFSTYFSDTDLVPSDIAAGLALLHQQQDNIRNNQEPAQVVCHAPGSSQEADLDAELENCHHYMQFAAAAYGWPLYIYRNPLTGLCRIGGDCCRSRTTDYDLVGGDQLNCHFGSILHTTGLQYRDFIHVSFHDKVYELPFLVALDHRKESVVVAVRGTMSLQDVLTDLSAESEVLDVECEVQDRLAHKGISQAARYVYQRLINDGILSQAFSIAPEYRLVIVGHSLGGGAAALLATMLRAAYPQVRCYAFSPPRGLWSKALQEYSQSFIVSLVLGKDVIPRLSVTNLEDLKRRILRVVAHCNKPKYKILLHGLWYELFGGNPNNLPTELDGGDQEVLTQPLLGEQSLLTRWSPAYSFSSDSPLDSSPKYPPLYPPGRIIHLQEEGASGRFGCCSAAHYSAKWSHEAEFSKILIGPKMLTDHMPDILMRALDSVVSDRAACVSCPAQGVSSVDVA
Tb MetRS conf: confirmation of Trypanosoma brucei MetRS inhibitors. shares compounds with TbMetRS inhib. T. brucei MetRS enzyme, luminescence (ATP depletion). inhibition, % at 11.9 µM. actives 93% (n = 1,400). AID 624412; in the data active = inhibition above about 7%
Jurkat tox: counter-screen for T. brucei MetRS inhibitors: Jurkat cell cytotoxicity; actives 12% (n = 1,400); shares compounds with TbMetRS inhib; AID 624413; inhibition, % at 8.3 µM; Jurkat cells viability, ATP luminescence; in the data active = inhibition above about 15%
TbMetRS FP orth: inhibits T. brucei methionyl tRNA synthetase in orthogonal FP test | inhibition, % at 11.9 µM | shares compounds with TbMetRS inhib | actives 44% (n = 1,400) | AID 651607 | purified T. brucei MetRS, fluorescence polarization; in the data active = inhibition above about 17%
Numbers stand for hits; . = inactive; / = not tested or not shown; ! = not confirmed by another sample. Compounds with a hit are over-represented: about 1.9% of the library has one in this group of screens.

SMILES	PLCb3 inh	HGIII-sPLA2 inh	TbMetRS inhib	PLC-gamma1 inh	DAGLB inh	Tb MetRS conf	Jurkat tox	TbMetRS FP orth
COc1cccc(/C=N/Nc2nc3ccccc3[nH]2)c1OC	.	.	.	.	.	/	/	/
CCOC(=O)c1c(C)[nH]c(C(=O)N/N=C\c2ccccc2O)c1C	.	.	.	.	.	/	/	/
O=C(O)c1ccc(S(=O)(=O)/N=C2\C=C(Nc3ccccc3F)C(=O)c3ccccc32)cc1	.	.	9.2	20.2	.	14.7	90.6	.
COC(=O)[C@]12C[C@H](CC(=O)N3CCCC3)C(=O)N(Cc3ccco3)C1=C[C@H](C(C)(C)C)O[C@@H]2C	.	.	/	.	/	/	/	/
Nc1cc(C(=O)OCC(=O)NCCNC(=O)COC(=O)c2ccc(Cl)c(N)c2)ccc1Cl	.	.	11	.	.	30	.	.
COc1ccc(N(C(=O)c2ccccc2OC)C2C=CS(=O)(=O)C2)c(OC)c1 (stereo not given)	.	.	.	.	.	/	/	/
CN(C)S(=O)(=O)c1cccc(NC(=O)c2ccc(-n3cncn3)c([N+](=O)[O-])c2)c1	.	.	43	.	.	78	.	50
O=C(O)C1CCCN1C(=O)c1cccc(Cl)c1 (stereo not given)	.	.	/	.	/	/	/	/
COc1ccc(/C=C/C(=O)O)cc1S(=O)(=O)N1CCc2ccccc2C1	.	.	.	.	.	/	/	/
CN1CCN(c2nc3c(c(=O)[nH]c(=O)n3C)n2CCOc2ccccc2)CC1	.	.	.	.	.	/	/	/
COc1cccc(CN(C)C(=O)[C@H]2O[C@@H](n3cnc4c(=O)[nH]c(N)nc43)[C@H](O)[C@@H]2O)c1	.	.	/	.	/	/	/	/
Cc1ccccc1OCCSCc1nc2ccccc2[nH]1	.	.	6.2	.	.	16.8	.	.
Cc1cc(-c2cc(NC(=O)Cc3c[nH]c4ccccc34)ccc2N(C)c2cccnc2)ccc1F	.	.	/	.	/	/	/	/
Cc1ccc(Cn2nnnc2CN2CCC(NC(=O)c3ccc(Br)cc3)CC2)cc1	.	.	.	.	.	/	/	/
CN(C(=O)[C@@H](Cc1ccccc1)NC(=O)[C@H]1O[C@@H](n2ccc(=O)[nH]c2=O)[C@H](O)[C@@H]1O)C1CCCCC1	.	.	/	.	/	/	/	/
C[C@H]1[C@@H](OC(=O)N2CCCC2)CC[C@@]23CCCN2C(=O)CCC[C@@H]13	.	.	/	.	/	/	/	/
CC(C)c1cc(C(=O)NCCc2cccs2)c(N)s1	.	.	.	.	/	/	/	/
CCN(CC)C(=O)c1ccc(Oc2ccc([N+](=O)[O-])cc2Cl)cc1	.	.	5.9	.	.	13	.	.
Cc1c(C(=O)Nc2nc(-c3ccccn3)cs2)oc2ccccc12	/	/	.	/	.	/	/	/
COc1ccc(S[C@]2(C(=O)N(C)C)CC(=O)N(c3ccc(C#N)cc3)[C@@H]2c2ccc(OC)cc2)cc1	.	.	/	.	/	/	/	/
CN1C(=O)SC(Nc2ccc(F)cc2)C1=O (stereo not given)	.	.	.	.	.	/	/	/
CC(=O)N1CCN(c2ccc(N3CCN(C(C)=O)[C@@H](C)C3)c(C)c2)[C@@H](C)C1	.	.	/	.	/	/	/	/
O=C(NCc1nc2ccccc2[nH]1)C1=C[C@H](C2CCCCC2)C[C@H](OCCCCO)O1	.	.	59	.	.	75	.	53
CCn1cc(C(=O)O)c(=O)c2cnc(N3CCN(C(=S)NC(=O)c4ccc(F)c(F)c4)CC3)nc21	.	.	.	.	.	/	/	/
O=C(C(=O)N1CCN(Cc2ccc3c(c2)OCO3)CC1)c1c[nH]c2ccccc12	.	.	9.6	.	.	24.9	.	.
SMILES	PLCb3 inh	HGIII-sPLA2 inh	TbMetRS inhib	PLC-gamma1 inh	DAGLB inh	Tb MetRS conf	Jurkat tox	TbMetRS FP orth
Fc1ccc(-c2n[nH]c(=S)n2-c2ccc3c(c2)OCCO3)cc1	.	.	.	.	.	/	/	/
CCN(CC)CCCOC(=O)C(c1ccccc1)c1ccccc1	.	.	.	.	.	/	/	/
Clc1ccc(OCc2nc(-c3ccccn3)no2)c(Br)c1	.	.	5.8	.	.	6.5	.	.
O=C(NCc1nc2ccccc2[nH]1)C1=C[C@@H](c2ccc(C(F)(F)F)cc2)C[C@@H](OCc2ccc(CO)cc2)O1	.	.	37	.	.	79	.	49
C[C@@H]1CN(c2ccc(N3CCN(C(=O)OC(C)(C)C)C[C@@H]3C)cc2C#N)C[C@H](C)O1	.	.	/	.	/	/	/	/
COc1cccc(NC(=O)N(C)C[C@H]2OCc3ccccc3-c3c(n(C)c4ccccc34)C(=O)N([C@H](C)CO)C[C@H]2C)c1	.	.	/	.	/	/	/	/
COCCN(C(=O)c1csnn1)C(C(=O)NC1CCCCC1)c1ccc(Cl)cc1 (stereo not given)	.	.	9.2	.	.	.	.	.
O=C(CCN1C(=O)C2C3C=CC(C3)C2C1=O)NCCc1ccccc1Cl (stereo not given)	.	.	.	.	.	/	/	/
Cc1ccc(OCCCC(=O)Nc2nc3ccccc3[nH]2)cc1	.	.	.	.	.	/	/	/
O=C1CC(N(O)c2ccccc2)C(=O)N1c1cc(Cl)cc(Cl)c1 (stereo not given)	.	.	13	.	.	65	.	28
CC(C)C[C@H]1COc2cccc(F)c2S(=O)(=O)N1C	.	.	/	.	/	/	/	/
CCN(CC)CCNC(=O)c1ccc(NC(=O)c2ccc(-n3cncn3)c([N+](=O)[O-])c2)cc1	.	.	17	.	.	37	.	.
O=C(NCc1nc2ccccc2[nH]1)C1=C[C@@H](c2ccc(C(F)(F)F)cc2)C[C@@H](OCCCCO)O1	.	.	32	.	.	68	.	35
O[C@H](COc1cccc(F)c1)CN1CCC(C(O)(c2ccccc2)c2ccccc2)CC1	.	.	/	.	/	/	/	/
COc1cc(/C=N/Nc2nc3ccccc3[nH]2)cc(OC)c1O	.	.	8.5	.	.	14.4	30.4	32.6
N/N=C(/Cc1nc2ccccc2[nH]1)c1ccc([N+](=O)[O-])cc1	.	.	6.0	.	.	88	.	66
C#CCNC(=O)C[C@H]1C[C@@]2(C(=O)OC)C(=C[C@H](C(C)(C)C)O[C@@H]2C)N(Cc2ccccc2)C1=O	.	.	/	.	/	/	/	/
O=C(NCc1cccc(C(F)(F)F)c1)O[C@H]1CC[C@@]23CCCN2C(=O)CCC[C@H]3C1	.	.	/	.	/	/	/	/
COc1ccc(NC(=S)N(CCCN2CCCC2)Cc2cccs2)cc1	.	.	.	.	.	/	/	/
NC(=O)Cn1ccc(O)c(Cc2ccc(Cl)cc2Cl)c1=O	.	.	25	.	.	37	.	20
O=C(C(=O)N1CCCc2ccccc21)c1c[nH]c2ccccc12	.	.	8.2	.	.	12.7	.	.
COc1ccc(CCC(=O)NNC(=O)Nc2cccc(Cl)c2)cc1	.	.	.	.	.	/	/	/
